We go through 13 molecules from ChEMBL document CHEMBL1134906, “Arylpiperazine substituted heterocycles as selective alpha(1a) adrenergic antagonists” (Bioorg Med Chem Lett, 2002).

For assay [1], the target named is T1, Alpha-1D adrenergic receptor (Homo sapiens, UniProt P25100).
T1 sequence (P25100 whole entry): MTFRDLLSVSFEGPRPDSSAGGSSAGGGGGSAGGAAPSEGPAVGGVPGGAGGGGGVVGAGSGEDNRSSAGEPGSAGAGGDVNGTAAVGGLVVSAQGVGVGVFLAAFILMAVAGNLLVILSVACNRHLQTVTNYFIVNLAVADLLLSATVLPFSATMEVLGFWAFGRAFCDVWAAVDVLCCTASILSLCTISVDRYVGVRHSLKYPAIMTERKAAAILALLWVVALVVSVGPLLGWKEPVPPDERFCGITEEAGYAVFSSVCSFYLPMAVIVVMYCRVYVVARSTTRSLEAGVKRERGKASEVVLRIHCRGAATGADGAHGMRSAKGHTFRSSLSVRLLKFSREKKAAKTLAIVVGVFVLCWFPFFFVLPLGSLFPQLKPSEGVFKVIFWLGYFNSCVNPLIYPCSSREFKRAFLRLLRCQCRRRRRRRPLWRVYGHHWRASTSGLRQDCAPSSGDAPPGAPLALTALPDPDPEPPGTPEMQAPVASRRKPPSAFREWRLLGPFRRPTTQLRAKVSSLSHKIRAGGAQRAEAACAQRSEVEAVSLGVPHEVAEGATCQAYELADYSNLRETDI
Description: Displacement of [125I]HEAT from human Alpha-1D adrenergic receptor. An outline of the steps:
(§1)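 Radioligand competition binding against 125I-HEAT ((±)-β-([125I]-3-iodo-4-hydroxyphenyl)ethylaminomethyl-tetralone), with COS cells as the receptor source. Ki values are derived from displacement and reported as means of three experiments.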
On the technique in general: Displacement assays read how much labelled ligand stays bound in the presence of the test substance.

For assay [2], the target named is T2, Alpha-1A adrenergic receptor (Homo sapiens, UniProt P35348).
T2 sequence (P35348 whole entry): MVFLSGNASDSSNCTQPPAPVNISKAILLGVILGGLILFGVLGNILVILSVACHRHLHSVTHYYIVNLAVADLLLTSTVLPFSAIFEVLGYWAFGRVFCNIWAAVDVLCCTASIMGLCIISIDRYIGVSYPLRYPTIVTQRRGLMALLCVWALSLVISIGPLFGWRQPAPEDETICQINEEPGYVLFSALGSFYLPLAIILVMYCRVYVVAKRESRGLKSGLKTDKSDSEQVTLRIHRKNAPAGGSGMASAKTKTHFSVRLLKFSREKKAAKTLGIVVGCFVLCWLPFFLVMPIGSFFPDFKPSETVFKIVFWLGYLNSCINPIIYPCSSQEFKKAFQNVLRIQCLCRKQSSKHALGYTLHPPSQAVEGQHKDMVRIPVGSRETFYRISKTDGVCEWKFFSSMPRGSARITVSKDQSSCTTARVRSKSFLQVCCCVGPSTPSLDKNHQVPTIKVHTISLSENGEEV
Description: Displacement of [125I]HEAT from human Alpha-1A adrenergic receptor. An outline of the steps:
as §1

Assay [3] concerns the target T3, Alpha-1B adrenergic receptor (Homo sapiens, UniProt P35368).
T3 sequence (P35368 whole entry): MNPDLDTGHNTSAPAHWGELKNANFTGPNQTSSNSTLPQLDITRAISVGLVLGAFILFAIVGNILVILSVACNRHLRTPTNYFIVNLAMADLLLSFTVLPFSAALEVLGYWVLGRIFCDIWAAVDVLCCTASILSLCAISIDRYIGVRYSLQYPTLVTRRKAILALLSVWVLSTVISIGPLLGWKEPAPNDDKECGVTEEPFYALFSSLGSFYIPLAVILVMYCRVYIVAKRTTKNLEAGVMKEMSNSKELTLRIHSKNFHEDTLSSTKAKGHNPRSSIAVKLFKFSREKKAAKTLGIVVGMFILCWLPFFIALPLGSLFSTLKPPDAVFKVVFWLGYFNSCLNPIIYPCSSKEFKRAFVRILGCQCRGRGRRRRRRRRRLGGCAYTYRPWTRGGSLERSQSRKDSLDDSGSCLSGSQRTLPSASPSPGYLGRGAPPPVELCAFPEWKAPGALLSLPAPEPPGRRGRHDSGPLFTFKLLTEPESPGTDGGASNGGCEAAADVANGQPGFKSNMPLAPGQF
Description: Displacement of [125I]-HEAT from human Alpha-1B adrenergic receptor. The method in brief:
as §1

The target of assay [4] is Adrenergic receptors; alpha-1 A & B (Homo sapiens) (UniProt P35348+P35368). Description: Relative binding affinity for alpha-1b and alpha-1a adrenergic receptors. In kind it is protein assay.
Assay [5] has as its target Alpha adrenergic receptor (1a and 1d) (Homo sapiens) (UniProt P35348+P25100). Description: Relative binding affinity for alpha-1d and Alpha-1A adrenergic receptors. The format is protein assay.

Structures are written as SMILES.

In general, Ki refers to the dissociation constant of the complex between target and ligand, obtained from inhibition or displacement.

Consider `CC(C)Oc1ccccc1N1CCN(Cc2cc(CN3CCCC3=O)no2)CC1`, for which the values for the Ki in assay [1], in assay [2] and in assay [3] were 0.0655 µM, 0.0011 µM and 2.99 µM, respectively. Further, the Ki ratio was 2720 in assay [4] and 60 in assay [5].
Turning to `CC(C)Oc1ccccc1N1CCN(Cc2nc(CN3C(=O)c4ccccc4C3=O)co2)CC1`, the results for the Ki in assay [1], in assay [2] and in assay [3] were 1.11 µM, 0.297 µM and more than 5 µM, respectively. Besides, the Ki ratio in assay [4] is more than 16.8; in assay [5] it was 3.7.
On the same counts, the results for `CC(C)Oc1ccccc1N1CCN(Cc2nc(CN3CCCC3=O)cs2)CC1` are 0.105 µM, 0.0009 µM, 4.25 µM, 4520 and 112.
For `CC(C)Oc1ccccc1N1CCN(Cc2cc(CN3CCCCC3=O)no2)CC1` the same measures were 1.44 µM, 0.0084 µM, more than 5 µM, more than 595 and 174.
On the same counts, the results for `O=C1CCCCN1Cc1cc(CN2CCN(c3ccccc3Oc3ccccc3)CC2)on1` are 0.17 µM, 0.015 µM, 2.21 µM, 147 and 11.3.
As for `CC(C)Oc1ccccc1N1CCN(Cc2nc(CN3CCCC3=O)co2)CC1`, the Ki in assay [1] is more than 5 µM; in assay [2], 1.3 µM; in assay [3] it was more than 5 µM. The Ki ratio in assay [4] and in assay [5] was more than 3.8 in each case.
Turning to `CC(C)Oc1ccccc1N1CCN(Cc2nc(CN3CCCCC3=O)cs2)CC1`, the Ki in assay [1] turned out to be 0.0395 µM; in assay [2], 0.0012 µM; in assay [3], 1.74 µM. Moreover, the Ki ratio in assay [4] was determined as 1450; in assay [5], 33.
As for `OCc1cc(CN2CCN(c3ccccc3Oc3ccccc3)CC2)on1`, the Ki in assay [1] turned out to be 3.06 µM; in assay [2], 1.5 µM; in assay [3] it was 3.72 µM. The Ki ratio in assay [4] worked out at 2.5; in assay [5], 2.
On the same counts, the results for `O=C1CCCN1Cc1cc(CN2CCN(c3ccccc3Oc3ccccc3)CC2)on1` are 0.0345 µM, 0.028 µM, more than 5 µM, more than 170 and 1.2.
On the same counts, the results for `CC(C)Oc1ccccc1N1CCN(Cc2nc(CN3C(=O)CC4(CCCC4)CC3=O)co2)CC1` are 4.14 µM, 0.082 µM, more than 5 µM, more than 61 and 50.
For `O=C1CCCCCN1Cc1cc(CN2CCN(c3ccccc3Oc3ccccc3)CC2)on1` the same measures were 0.285 µM, 0.086 µM, more than 5 µM, more than 58 and 3.3.
Consider `CC(C)Oc1ccccc1N1CCN(Cc2nc(CN3CCCCCC3=O)co2)CC1`, for which the Ki is more than 5 µM in assay [1], 3.47 µM in assay [2] and more than 5 µM in assay [3]. The Ki ratio in assay [4] and in assay [5] was more than 1.4 throughout.
Take `CC(C)Oc1ccccc1N1CCN(Cc2nc(CN3CCCCC3=O)co2)CC1`: the Ki is more than 5 µM in assay [1], 2.32 µM in assay [2] and more than 5 µM in assay [3]. Moreover, the Ki ratio in assay [4] and in assay [5] was more than 2.2 in each case.
